Publication PMC8044591 (International Journal for Parasitology: Drugs and Drug …, 2021)
Read-outs that look alike come from different tables or passages of the source. Marks after values point to notes of the source that are not given here.

Legend:
Oesophagostomum = settings: sheep, cited from earlier work; for reduction of Oesophagostomum: 2009
Cooperia spp. = assay: FECR by genus from coprocultures, naturally parasitized calves; format: in vivo
How it was run: (§1)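 Male Aberdeen Angus calves, 9–11 months, naturally infected, ≥100 EPG on day −1, were ranked by EPG and randomised to groups of 15 per farm. Dosing was oral 2.5 mg/kg or SC 0.2 or 3.75 mg/kg. Rectal faeces on day −1 and day 15 were read by modified McMaster (10 EPG sensitivity). Coprocultures used 10 g faeces; ~100 Baermann L3 were identified per sample. Genus efficacy used group mean EPG […] that genus's L3 proportion.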

[1] = liver metabolism, sheep compared to cattle, ref Ballent et al., 2016; cited from earlier work
[2] = Plasma pharmacokinetics after oral administration of MNP to parasitized calves; format: in vivo
How it was run: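 Eight calves on Farm 1 received a single oral 2.5 mg/kg dose. Jugular heparinised blood was drawn pre-dose, at 2–10 h and days 1–9; plasma was stored at −20 °C. Acetonitrile extraction, N2 evaporation, then C18 HPLC-UV at 230 nm (acetonitrile:methanol:water 60:8:32, 0.8 mL/min) quantified parent and sulphone metabolite. Calibration 4–400 ng/mL; LOQ 4 ng/mL. Non-compartmental analysis: observed Cmax, trapezoidal AUC extrapolated to infinity, moment-based MRT; mean ± SD.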

Ostertagia spp. = assay: FECR by genus from coprocultures, naturally parasitized calves; format: in vivo
[3] = sheep, ref Lifschitz et al., 2014; cited from earlier work
[4] = system: GI nematodes resistant to IVM and RBZ; assay: Faecal egg count reduction test; format: in vivo; settings: for EPG Counts Day 15: arithmetic mean, n = 15
How it was run: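 Naturally infected male Aberdeen Angus calves, 9–11 months, ≥100 EPG on day −1; 15 per group, allocated by EPG ranking. Herds were levamisole-treated beforehand, then grazed ≥2 months on-farm. Dosing was oral 2.5 mg/kg or SC 0.2 or 3.75 mg/kg. Rectal faeces on day −1 and day 15 were read by modified McMaster (10 EPG). FECR (%) = 100(1 − T2/T1), using arithmetic group mean EPG; 95% CI by the Coles method.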

Haemonchus spp. = assay: FECR by genus from coprocultures, naturally parasitized calves; format: in vivo
How it was run: as §1

Oesophagostomum spp. = assay: as above; format: in vivo
How it was run: as §1

[5] = Adverse events in treated cattle; format: in vivo; settings: cattle treated with MNP oral 2.5 mg/kg

Row | SMILES | FECR Day 15 (Cooperia spp.; Farm 1) | FECR Day 15 (Cooperia spp.; Farm 2) | FECR Day 15 (Cooperia spp.; Farm 3) | FECR Day 15 (Ostertagia spp.; Farm 1) | FECR Day 15 (Ostertagia spp.; Farm 2) | FECR Day 15 (Ostertagia spp.; Farm 3) | EPG Counts Day 15 ([4]; Farm 1, 15 days post-treatment) | EPG Counts Day 15 ([4]; Farm 2, 15 days post-treatment) | EPG Counts Day 15 ([4]; Farm 3, 15 days post-treatment) | FECR Day 15 (Haemonchus spp.; Farm 1) | FECR Day 15 (Haemonchus spp.; Farm 2) | FECR Day 15 (Haemonchus spp.; Farm 3) | FECR Day 15 (Oesophagostomum spp.; Farm 1) | FECR Day 15 (Oesophagostomum spp.; Farm 2) | FECR Day 15 (Oesophagostomum spp.; Farm 3) | further results
1 | C[C@](C#N)(COc1cc(C#N)ccc1C(F)(F)F)NC(=O)c1ccc(SC(F)(F)F)cc1 [MNP, monepantel] | 100% | 100% | 100% | 100% | 100% | 99% | 5.6a (0–20) EPG | 8a (0–20) EPG | 7a (0–20) EPG | 100% | 100% | 100% | 74% | 22% | 64% | reduction of Oesophagostomum (Oesophagostomum; ref Bustamante et al.): 61.9%; efficacy against Oesophagostomum (Oesophagostomum; ref Hosking et al. (2009)): below 90%; reduction of Oesophagostomum (Oesophagostomum; ref Sager et al.): 88%; efficacy (FECR) across farms (Cooperia spp.; Farms 1-3 together): 100%; rate of MNP conversion into MNPSO2 [1]: five-fold higher in sheep compared to cattle; time post-administration up to which analyte was measured/recovered in plasma ([2]; MNP oral 2.5 mg/kg, calves, LOQ 4 ng/mL): up to 120 h; AUC ([2]; bovine, plasma, po, 2.5 mg/kg): 1710 ± 651 ng·h/mL; AUC(0-inf) ([2]; bovine, plasma, po, 2.5 mg/kg): 2170 ± 783 ng·h/mL; Cmax ([2]; bovine, plasma, po, 2.5 mg/kg): 21.5 ± 4.62 ng/mL; MRT ([2]; bovine, plasma, po, 2.5 mg/kg): 112 ± 40.8 h; Tmax ([2]; bovine, plasma, po, 2.5 mg/kg): 8 ± 1.51 h; half-life ([2]; bovine, plasma, po, 2.5 mg/kg): 81 ± 31 h; efficacy (FECR) across farms (Ostertagia spp.; Farms 1-3 together): 100%; concentration of MNP in the large intestine mucosa [3]: 225 ng/g; concentration of MNP in the small intestine mucosa, duodenum [3]: 762 ng/g; concentration of MNP in the small intestine mucosa, ileum [3]: 562 ng/g; overall efficacy (FECR) across farms ([4]; Farms 1, 2 and 3 together, day 15): 96–99%; efficacy (FECR) across farms (Haemonchus spp.; Farms 1-3 together): 100%; adverse events [5]: no adverse events were observed
2 | CCC[S+]([O-])c1ccc2[nH]c(NC(=O)OC)nc2c1 (centres unmarked) [RBZ, ricobendazole] | 86% | 99% | 54% | – | 100% | 0% | 31^a (0–120) EPG | 3^a (0–20) EPG | 115^b (0–320) EPG | 99% | 95% | 98% | 100% | 100% | 100% | efficacy (FECR) on Farms 1 and 3 (Ostertagia spp.; Farms 1 and 3, stated jointly with Cooperia spp.): below 90%; 95% lower confidence interval of FECR ([4]; Farm 1, day 15): less than 90%
3 | CC[C@H](C)[C@H]1O[C@]2(CC[C@@H]1C)C[C@@H]1C[C@@H](C/C=C(\C)[C@@H](O[C@H]3C[C@H](OC)[C@@H](O[C@H]4C[C@H](OC)[C@@H](O)[C@H](C)O4)[C@H](C)O3)[C@@H](C)/C=C/C=C3\CO[C@@H]4[C@H](O)C(C)=C[C@@H](C(=O)O1)[C@]34O)O2 [IVM, ivermectin] | 80% | 56% | 43% | 100% | 100% | 100% | 269^b (0–1060) EPG | 111^b (0–320) EPG | 362^b (20–1520) EPG | 19% | 100% | 0% | 100% | 100% | 100% | –
